Tests used:
[1] = target: T1, Thymidylate synthase (Homo sapiens, UniProt P04818); assay: Inhibition of human thymidylate synthase at 600 uM concentration of 5,10-CH2-H4PteGlu
Method in brief: (§1)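 TS purified ~1350-fold (specific activity 17.4 units/mg) from human acute myeloblastic leukemia cell pellet; tritium-release assay with [5-3H]dUMP, started by enzyme addition, 45 or 60 min incubation. Ki from varying dUMP, 5,10-CH2-H4PteGlu or 5,10-CH2-H4PteGlu5 at several fixed inhibitor levels; fixed cosubstrate 28 µM dUMP or 600 µM CH2-H4PteGlu (40 µM pentaglutamate); duplicate/triplicate, repeated.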
Target sequence in this assay (P04818 whole entry): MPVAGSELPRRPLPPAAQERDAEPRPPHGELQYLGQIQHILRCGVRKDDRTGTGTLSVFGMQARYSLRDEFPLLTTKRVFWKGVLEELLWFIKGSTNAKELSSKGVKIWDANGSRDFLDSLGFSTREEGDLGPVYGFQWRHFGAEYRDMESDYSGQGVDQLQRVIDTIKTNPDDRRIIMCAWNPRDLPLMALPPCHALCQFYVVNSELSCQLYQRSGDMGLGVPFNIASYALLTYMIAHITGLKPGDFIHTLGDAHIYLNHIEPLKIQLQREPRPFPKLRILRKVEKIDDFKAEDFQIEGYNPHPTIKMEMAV

[2] = target: T1, Thymidylate synthase; assay: Inhibition of human thymidylate synthase at 40 uM concentration of 5,10-CH2-H4PteGlu5; method in brief: as §1
Target sequence in this assay (P04818 whole entry): as above

[3] = target: T1, Thymidylate synthase; assay: Mixed inhibition of the human thymidylate synthase at 28 uM of 5,10-CH2-H4PteGlu5; method in brief: as §1
Target sequence in this assay (P04818 2-313 limits assumed): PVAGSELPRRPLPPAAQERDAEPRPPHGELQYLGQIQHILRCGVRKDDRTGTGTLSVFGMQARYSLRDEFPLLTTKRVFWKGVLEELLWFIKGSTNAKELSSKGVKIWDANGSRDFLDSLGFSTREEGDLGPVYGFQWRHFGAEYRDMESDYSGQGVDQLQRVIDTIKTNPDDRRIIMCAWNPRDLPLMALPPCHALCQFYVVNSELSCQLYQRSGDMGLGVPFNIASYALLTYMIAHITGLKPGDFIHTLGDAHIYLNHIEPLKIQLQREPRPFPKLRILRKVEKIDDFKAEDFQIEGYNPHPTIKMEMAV

[4] = target: T1, Thymidylate synthase; assay: Competitive inhibition of the human thymidylate synthase at 600 uM as Ki(slope) of 5,10-CH2-H4PteGlu; details: in the assay text read “28 uM dUMP” for “600 uM”; method in brief: as §1
Target sequence in this assay (P04818 whole entry): as the sequence (P04818 whole entry) above

[5] = target: T1, Thymidylate synthase; assay: Competitive inhibition of the human thymidylate synthase at 600 uM of 5,10-CH2-H4PteGlu
Target sequence in this assay (P04818 whole entry): as above

[6] = target: T1, Thymidylate synthase; assay: Competitive inhibition of the human thymidylate synthase at 28 uM as Ki(slope) of 5,10-CH2-H4PteGlu; method in brief: as §1
Target sequence in this assay (P04818 whole entry): as above

Row | IC50 [1] [nM] | IC50 [2] [nM] | Kii [3] [µM] | Kis [3] [µM] | Ki [4] [nM] | Ki [5] [nM] | Ki [6] [nM] | Compound
1 | 7300 | 1180 | – | – | – | – | – | Cc1nc(N)nc(O)c1N(CCNc1ccc(C(=O)NC(CCC(=O)O)C(=O)O)cc1)Cc1cn([C@H]2C[C@H](O)[C@@H](COP(=O)(O)O)O2)c(=O)[nH]c1=O (stereo partly drawn)
2 | 390 | 200 | 0.11 | 0.33 | 85 | 27 | – | Nc1nc(O)c2c(n1)CCC(CNc1ccc(C(=O)NC(CCC(=O)O)C(=O)O)cc1)N2Cc1cn([C@H]2C[C@H](O)[C@@H](COP(=O)(O)O)O2)c(=O)[nH]c1=O (stereo partly drawn)
3 | 1000 | 350 | 0.2 | 1.19 | – | – | 230 | Cc1nc(N)nc(O)c1N(CCN(C)c1ccc(C(=O)NC(CCC(=O)O)C(=O)O)cc1)Cc1cn([C@H]2C[C@H](O)[C@@H](COP(=O)(O)O)O2)c(=O)[nH]c1=O (stereo partly drawn)
